PostGolgi yeast: growth inhibition of a yeast mutant, post-Golgi transport screen; inhibition, % at 10 µM; actives 0.9% (n = 98,000); AID 739; post-Golgi transport phenotypic cell assay;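 further: yeast cells grown in 1536-well plates; yeast grown about 18 h at 30C before absorbance read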
Ecoli tolC: blocks growth of E. coli BW25113 tolC mutant; growth inhibition, % at 10 µM (by protocol); OD615; actives 2.2% (n = 65,000);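 active means growth inhibition at or above a cutoff equal to the mean over every tested compound plus 3 SD, cut at about 60% in these data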;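 further: growth measured after 20 h incubation at 37 °C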
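Signal: optical density read at 615 nm; Assay system: E. coli ΔtolC::kan strain BW25113; Times: 20 h incubation with compound, 37 °C; Dosing: 10 µM final, single dose.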
E coli WT exp: blocks growth of wild type E. coli BW25113; growth inhibition, % at 100 µM; OD600 absorbance; actives 0.15% (n = 98,000); AID 710;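 active means growth inhibition above about 50% at one test dose, limit read from the data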;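 further: growth measured after 20 h incubation at 37 °C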
PostGolgi ctrl: yeast control strain growth, post-Golgi counter-screen; efflux-deficient yeast background strain, growth absorbance A615, 16 h; inhibition, % at 10 µM; actives 5% (n = 98,000); AID 738
EphB4 ephrin blk: antagonists of human EphB4-ephrin-B2 interaction; P54760; EphB4 LBD / TNYL-RAW-Alexa532 peptide, fluorescence polarization; inhibition, % at 7 µM; actives 0.15% (n = 97,000); AID 720;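 active means inhibition above the screen-wide mean inhibition plus 3 SD, cut at about 15% in these data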
Target sequence (P54760 whole entry, looked up, the tested form may be a part): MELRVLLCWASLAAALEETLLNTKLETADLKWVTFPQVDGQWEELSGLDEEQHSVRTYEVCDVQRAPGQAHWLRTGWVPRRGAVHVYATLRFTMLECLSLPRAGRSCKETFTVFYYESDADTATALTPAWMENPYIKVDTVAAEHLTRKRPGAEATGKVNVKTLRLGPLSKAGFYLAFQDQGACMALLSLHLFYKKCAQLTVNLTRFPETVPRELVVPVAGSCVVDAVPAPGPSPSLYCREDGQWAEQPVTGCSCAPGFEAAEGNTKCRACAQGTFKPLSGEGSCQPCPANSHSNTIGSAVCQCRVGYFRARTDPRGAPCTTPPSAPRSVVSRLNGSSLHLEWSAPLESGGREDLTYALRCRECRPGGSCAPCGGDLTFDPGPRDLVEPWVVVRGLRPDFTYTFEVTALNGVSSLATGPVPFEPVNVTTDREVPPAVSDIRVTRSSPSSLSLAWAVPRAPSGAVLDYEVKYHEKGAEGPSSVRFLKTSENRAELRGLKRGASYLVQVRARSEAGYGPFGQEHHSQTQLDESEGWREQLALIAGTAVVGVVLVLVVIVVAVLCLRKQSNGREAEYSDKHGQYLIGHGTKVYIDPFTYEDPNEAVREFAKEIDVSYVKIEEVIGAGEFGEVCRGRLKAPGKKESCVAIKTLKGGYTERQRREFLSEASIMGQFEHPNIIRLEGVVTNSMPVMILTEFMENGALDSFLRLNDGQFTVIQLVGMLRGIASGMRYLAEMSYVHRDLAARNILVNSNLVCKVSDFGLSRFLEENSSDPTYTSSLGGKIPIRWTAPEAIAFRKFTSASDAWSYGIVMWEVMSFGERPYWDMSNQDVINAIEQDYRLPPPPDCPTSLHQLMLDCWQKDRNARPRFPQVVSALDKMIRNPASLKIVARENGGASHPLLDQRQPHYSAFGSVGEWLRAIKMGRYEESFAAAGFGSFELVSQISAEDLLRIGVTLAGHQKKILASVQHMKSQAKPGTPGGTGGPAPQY
Of the large screens only hits and unclear results are named; the others gave an inactive call. Most compounds without a hit are left out; they make up all but 6% or so of the library. Unless noted, no stated cut-off is given here; in the data, active means inhibition above about 30%; inactive means the rest.

CCOC(=O)c1ccc(NC(=O)c2nn(C)cc2Br)cc1	PostGolgi ctrl 35
Cc1ccc2nc(C)cc(OCC(=O)O)c2c1	PostGolgi yeast 44
Cc1ccc(NC(=O)C2C3/C=C\CCCCC32)cc1C (centres undefined)	none (no result: Ecoli tolC)
Fc1ccc(Cn2nnc(-c3ccc(CN4CCOCC4)cc3)n2)cc1	PostGolgi yeast 89.3, PostGolgi ctrl 30.5
CO/N=C/c1ccc(N2CCN(C(=O)c3ccc(Cl)cc3Cl)CC2)c([N+](=O)[O-])c1	none (no result: Ecoli tolC)
O=C(Nc1cnc2sccn2c1=O)c1ccc(Cl)cc1Cl	PostGolgi ctrl 32 (no result: Ecoli tolC)
Cc1ccc(C(=O)NCCSc2ccccc2)cc1S(=O)(=O)Nc1ccccc1	none (no result: Ecoli tolC)
Cc1cc(C)c(N2C(=NC(=O)CCCC(=O)O)SC3CS(=O)(=O)CC32)c(C)c1 (centres undefined)	none
COc1ccc(C2CC(c3ccc(Cl)c(Cl)c3)Nc3nc(N)nn32)cc1 (centres undefined)	PostGolgi ctrl 36 (no result: EphB4 ephrin blk)
CC(C)N(Cc1nc(-c2ccccc2)no1)C(=O)CN(C)S(=O)(=O)c1ccccc1	PostGolgi ctrl 34
Cc1n[nH]c(C)c1C(=O)CC1(O)C(=O)N(CCc2ccccc2)c2ccc(Br)cc21 (centres undefined)	none (no result: Ecoli tolC)
CC1C/C(=C/c2cccn2C)C(=O)/C(=C/c2cccn2C)C1 (centres undefined)	PostGolgi ctrl 41 (no result: Ecoli tolC)
Cc1cc(=O)n(CC(C)C)c(O)c1C#N	EphB4 ephrin blk 16.6
CCSc1nc(C)cc(C)c1S(=O)(=O)c1ccccc1C	PostGolgi ctrl 31 (no result: Ecoli tolC)
CC(=O)N1CCc2cc(S(=O)(=O)NCCC(=O)N3CCN(c4ccccn4)CC3)ccc21	PostGolgi ctrl 35
Cc1nc(NCCN2CCOCC2)c2oc3ccccc3c2n1	none
c1ccc(-c2nn3c(-c4ccncc4)nnc3s2)nc1	none (no result: PostGolgi yeast, E coli WT exp, PostGolgi ctrl, EphB4 ephrin blk)
O=C(Nc1cnn(Cc2ccc(Cl)cc2Cl)c1)c1noc2c1CCCC2	Ecoli tolC 71, PostGolgi ctrl 33 (no result: EphB4 ephrin blk)
CCOc1cc(CNCCO)cc(Br)c1OCc1ccccc1Cl	none (no result: Ecoli tolC)
CC1CCc2cc(F)ccc2N1C(=O)c1ccc2c(c1)OCO2 (centres undefined)	none
Cc1c(NC(=O)C(C)OC(=O)[C@@H](NC(=O)c2ccccc2)C(C)C)c(=O)n(-c2ccccc2)n1C (some centres undefined)	PostGolgi ctrl 31 (no result: Ecoli tolC)
COC(=O)CSC1=C(C#N)C(c2ccc(C)cc2)C2=C(CCCC2=O)N1 (centres undefined)	EphB4 ephrin blk 16.1
COc1ccccc1-c1cc(C(F)(F)F)nc(S(=O)(=O)CCCC(=O)Nc2cc(C)on2)n1	none
O=C(CN1CCN(c2ccc(F)cc2)CC1)N1CCC(Cc2ccccc2)CC1	PostGolgi ctrl 31
O=S(=O)(c1ccc(-c2csc(-c3cccnc3)n2)cc1)N1CCCCC1	PostGolgi ctrl 41
Cc1cc(/C=N/n2cnnc2)c(C)n1-c1ccc(OCc2ccc(F)cc2)cc1	PostGolgi ctrl 61
Cc1cc(C)c(C)c(S(=O)(=O)NCc2ccco2)c1C	PostGolgi ctrl 34
O=c1cc(-c2ccccc2)[nH]n1-c1ccc([N+](=O)[O-])cc1	none (no result: Ecoli tolC)
COc1ccc(C2CC(c3ccccc3)=NN2C(=O)c2cccs2)cc1 (centres undefined)	PostGolgi ctrl 67 (no result: Ecoli tolC)
CC1CCC(C(C)C)C(OC(=O)CSc2nnc(N)s2)C1 (centres undefined)	PostGolgi ctrl 32 (no result: Ecoli tolC)
CS(=O)(=O)N1CCN(c2nc(-c3ccc(F)cc3)cs2)CC1	none
Cc1ccc(C2=NC(C)(C)N=C2SCC(=O)Nc2ccc(Cl)cc2)cc1	PostGolgi ctrl 34.5 (no result: Ecoli tolC)
CCCC(=O)Nc1cc(-c2nnc(OC)c3ccccc23)ccc1N1CCCCC1	PostGolgi ctrl 43 (no result: Ecoli tolC)
CCOC(=O)c1ccc(NC(=O)c2nn(CC)cc2Br)cc1	none
Cc1cccc(C(=O)CC(=O)c2cc(Cl)ccc2O)c1	PostGolgi yeast 50, PostGolgi ctrl 64 (no result: Ecoli tolC)
CCN(c1ccc(NC(=O)CN2C(=O)NC3(CCOc4ccccc43)C2=O)cc1)C(C)C (centres undefined)	none (no result: Ecoli tolC)
CCOc1cc(/C=N/O)cc(Br)c1OCC	none (no result: PostGolgi yeast, Ecoli tolC, E coli WT exp, PostGolgi ctrl)
Cn1c(=O)c2c(nc(SCC(=O)N(C3CCCCC3)C3CCCCC3)n2C)n(C)c1=O	none (no result: PostGolgi yeast, Ecoli tolC, E coli WT exp, PostGolgi ctrl)
CN1CCN(S(=O)(=O)c2ccc(NC(=O)c3ccc(Br)s3)cc2)CC1	none
CCc1ccc(NC(=O)CCn2ccnc2C)cc1	none (no result: Ecoli tolC)
Cc1c(C(=O)O)sc2nc3n(c(=O)c12)CCCCC3	none (no result: Ecoli tolC)
O=C(NCC(=O)N1CCC(N2CCCCC2)CC1)C1CCCCC1	PostGolgi ctrl 30
CCOC(=O)Cc1csc(NC(=O)CC(C)(C)C)n1	none (no result: Ecoli tolC)
Cc1cc(/C=N/n2cnnc2)c(C)n1-c1cccc(Cl)c1	none

Screens deposited in PubChem by several laboratories.
